Experimental data: ChEMBL document CHEMBL1671676, “In vitro activity of nemonoxacin, a novel nonfluorinated quinolone, against 2,440 clinical isolates” (2009)
Values after ≈ are worked out from the molar mass of the structure shown.

Key:
Type in all cases: functional
[1] = tested on: Staphylococcus epidermidis; assay: Antibacterial activity against methicillin-susceptible Staphylococcus epidermidis assessed as percent cumulative susceptible isolates at minimum inhibitory concentration of 2 ug/ml by CLSI broth microdilution method; design: scale not given: the % may be the effect or the level left
[2] = tested on: Staphylococcus epidermidis; assay: Antibacterial activity against methicillin-resistant Staphylococcus epidermidis assessed as percent cumulative susceptible isolates at minimum inhibitory concentration of […] by CLSI broth microdilution method; design: scale not given: the % may be the effect or the level left
[3] = tested on: Enterobacter cloacae; assay: Antibacterial activity against Enterobacter cloacae assessed as percent cumulative susceptible isolates at minimum inhibitory concentration of 8 ug/ml by CLSI broth microdilution method; design: scale not given: the % may be the effect or the level left
[4] = tested on: Proteus mirabilis; assay: Antibacterial activity against Proteus mirabilis assessed as percent cumulative susceptible isolates at minimum inhibitory concentration of 4 ug/ml by CLSI broth microdilution method; design: scale not given: the % may be the effect or the level left
[5] = tested on: Enterococcus faecalis; assay: Antibacterial activity against Enterococcus faecalis assessed as percent cumulative susceptible isolates at minimum inhibitory concentration of […] by CLSI broth microdilution method; design: scale not given: the % may be the effect or the level left
[6] = tested on: Enterococcus faecalis; assay: Antibacterial activity against Enterococcus faecalis assessed as percent cumulative susceptible isolates at minimum inhibitory concentration of 2 ug/ml by CLSI broth microdilution method; design: scale not given: the % may be the effect or the level left
[7] = tested on: Pseudomonas aeruginosa; assay: Antibacterial activity against Pseudomonas aeruginosa assessed as percent cumulative susceptible isolates at minimum inhibitory concentration of 2 ug/ml by CLSI broth microdilution method; design: scale not given: the % may be the effect or the level left
[8] = tested on: Stenotrophomonas maltophilia; assay: Antibacterial activity against Stenotrophomonas maltophilia assessed as percent cumulative susceptible isolates at minimum inhibitory concentration of […] by CLSI broth microdilution method; design: scale not given: the % may be the effect or the level left
[9] = tested on: Stenotrophomonas maltophilia; assay: Antibacterial activity against Stenotrophomonas maltophilia assessed as percent cumulative susceptible isolates at minimum inhibitory concentration of 2 ug/ml by CLSI broth microdilution method; design: scale not given: the % may be the effect or the level left
[10] = tested on: Acinetobacter baumannii; assay: Antibacterial activity against Acinetobacter baumannii assessed as percent cumulative susceptible isolates at minimum inhibitory concentration of […] by CLSI broth microdilution method; design: scale not given: the % may be the effect or the level left
[11] = tested on: Staphylococcus aureus; assay: Antibacterial activity against methicillin-resistant Staphylococcus aureus by CLSI M7-A7 broth microdilution method
[12] = tested on: Acinetobacter baumannii; assay: Antibacterial activity against Acinetobacter baumannii assessed as percent cumulative susceptible isolates at minimum inhibitory concentration of 1 ug/ml by CLSI broth microdilution method; design: scale not given: the % may be the effect or the level left
[13] = tested on: Staphylococcus aureus; assay: Antibacterial activity against community-associated methicillin-resistant Staphylococcus aureus by CLSI M7-A7 broth microdilution method
How it was run: (§1)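 Clinical isolates tested by CLSI broth microdilution using 96-well panels of doubling drug dilutions in cation-adjusted Mueller-Hinton broth with 5% lysed horse blood. MIC was read from these panels. Panel quality control used CLSI ATCC strains, including S. pneumoniae 49619, S. aureus 29213, E. faecalis 29212 and E. coli 25922. Cumulative percentages of isolates were tabulated at each MIC.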

[14] = tested on: Streptococcus pneumoniae; assay: Antibacterial activity against penicillin-resistant Streptococcus pneumoniae by CLSI M7-A7 broth microdilution method
How it was run: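 Broth microdilution per CLSI guidelines on clinical isolates, using panels of doubling drug dilutions in cation-adjusted Mueller-Hinton broth with 5% lysed horse blood. MIC read per CLSI, and cumulative percentage of isolates inhibited at each concentration tabulated.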

[15] = tested on: Stenotrophomonas maltophilia; assay: Antibacterial activity against Stenotrophomonas maltophilia by CLSI M7-A7 broth microdilution method
[16] = tested on: Staphylococcus aureus; assay: Antibacterial activity against methicillin-susceptible Staphylococcus aureus assessed as percent cumulative susceptible isolates at minimum inhibitory concentration of 0.5 ug/ml by CLSI broth microdilution method; design: scale not given: the % may be the effect or the level left
[17] = tested on: Staphylococcus aureus; assay: Antibacterial activity against methicillin-susceptible Staphylococcus aureus assessed as percent cumulative susceptible isolates at minimum inhibitory concentration of 32 ug/ml by CLSI broth microdilution method; design: scale not given: the % may be the effect or the level left; how it was run: as §1
[18] = tested on: Staphylococcus aureus; assay: (§2) Antibacterial activity against methicillin-resistant Staphylococcus aureus assessed as percent cumulative susceptible isolates at minimum inhibitory concentration of […] by CLSI broth microdilution method; design: scale not given: the % may be the effect or the level left
[19] = tested on: Staphylococcus aureus; assay: as §2; design: scale not given: the % may be the effect or the level left; remark: listed apart in the source
[20] = tested on: Staphylococcus aureus; assay: Antibacterial activity against methicillin-resistant Staphylococcus aureus assessed as percent cumulative susceptible isolates at minimum inhibitory concentration of 2 ug/ml by CLSI broth microdilution method; design: scale not given: the % may be the effect or the level left
[21] = tested on: Enterococcus faecium; assay: Antibacterial activity against Enterococcus faecium assessed as percent cumulative susceptible isolates at minimum inhibitory concentration of […] by CLSI broth microdilution method; design: scale not given: the % may be the effect or the level left
[22] = tested on: Enterococcus faecium; assay: Antibacterial activity against Enterococcus faecium assessed as percent cumulative susceptible isolates at minimum inhibitory concentration of 4 ug/ml by CLSI broth microdilution method; design: scale not given: the % may be the effect or the level left
[23] = tested on: Enterococcus faecium; assay: Antibacterial activity against Enterococcus faecium assessed as percent cumulative susceptible isolates at minimum inhibitory concentration of 32 ug/ml by CLSI broth microdilution method; design: scale not given: the % may be the effect or the level left
[24] = tested on: Escherichia coli; assay: Antibacterial activity against Escherichia coli assessed as percent cumulative susceptible isolates at minimum inhibitory concentration of 1 ug/ml by CLSI broth microdilution method; design: scale not given: the % may be the effect or the level left
[25] = tested on: Escherichia coli; assay: Antibacterial activity against Escherichia coli assessed as percent cumulative susceptible isolates at minimum inhibitory concentration of 32 ug/ml by CLSI broth microdilution method; design: scale not given: the % may be the effect or the level left
[26] = tested on: Escherichia coli; assay: Antibacterial activity against Escherichia coli assessed as percent cumulative susceptible isolates at minimum inhibitory concentration of 256 ug/ml by CLSI broth microdilution method; design: scale not given: the % may be the effect or the level left
[27] = tested on: Klebsiella pneumoniae; assay: Antibacterial activity against Klebsiella pneumoniae assessed as percent cumulative susceptible isolates at minimum inhibitory concentration of 0.06 ug/ml by CLSI broth microdilution method; design: scale not given: the % may be the effect or the level left
[28] = tested on: Klebsiella pneumoniae; assay: Antibacterial activity against Klebsiella pneumoniae assessed as percent cumulative susceptible isolates at minimum inhibitory concentration of […] by CLSI broth microdilution method; design: scale not given: the % may be the effect or the level left
[29] = tested on: Klebsiella oxytoca; assay: Antibacterial activity against Klebsiella oxytoca assessed as percent cumulative susceptible isolates at minimum inhibitory concentration of […] by CLSI broth microdilution method; design: scale not given: the % may be the effect or the level left
[30] = tested on: Enterobacter cloacae; assay: Antibacterial activity against Enterobacter cloacae assessed as percent cumulative susceptible isolates at minimum inhibitory concentration of […] by CLSI broth microdilution method; design: scale not given: the % may be the effect or the level left
[31] = tested on: Staphylococcus aureus; assay: Antibacterial activity against Levofloxacin-susceptible Staphylococcus aureus assessed as percent cumulative susceptible isolates at minimum inhibitory concentration of […] by CLSI broth microdilution method; design: scale not given: the % may be the effect or the level left
[32] = tested on: Staphylococcus aureus; assay: Antibacterial activity against non-levofloxacin susceptible Staphylococcus aureus assessed as percent cumulative susceptible isolates at minimum inhibitory concentration of 2 ug/ml by CLSI broth microdilution method; design: scale not given: the % may be the effect or the level left
[33] = tested on: Staphylococcus aureus; assay: Antibacterial activity against community-associated methicillin-resistant Staphylococcus aureus assessed as percent cumulative susceptible isolates at minimum inhibitory concentration of 0.5 ug/ml by CLSI broth microdilution method; design: scale not given: the % may be the effect or the level left
[34] = tested on: Staphylococcus aureus; assay: Antibacterial activity against hospital-associated methicillin-resistant Staphylococcus aureus assessed as percent cumulative susceptible isolates at minimum inhibitory concentration of […] by CLSI broth microdilution method; design: scale not given: the % may be the effect or the level left
[35] = tested on: Staphylococcus epidermidis; assay: Antibacterial activity against methicillin-susceptible Staphylococcus epidermidis assessed as percent cumulative susceptible isolates at minimum inhibitory concentration of 0.06 ug/ml by CLSI broth microdilution method; design: scale not given: the % may be the effect or the level left
[36] = tested on: Staphylococcus epidermidis; assay: Antibacterial activity against methicillin-susceptible Staphylococcus epidermidis assessed as percent cumulative susceptible isolates at minimum inhibitory concentration of […] by CLSI broth microdilution method; design: scale not given: the % may be the effect or the level left
[37] = tested on: Proteus mirabilis; assay: Antibacterial activity against Proteus mirabilis assessed as percent cumulative susceptible isolates at minimum inhibitory concentration of 8 ug/ml by CLSI broth microdilution method; design: scale not given: the % may be the effect or the level left

SMILES: COc1c(N2C[C@@H](C)C[C@H](N)C2)ccc2c(=O)c(C(=O)O)cn(C3CC3)c12 [NEMONOXACIN]
- Activity [1]: 97.8%
- Activity [2]: 11.1%
- Activity [3]: 95.8%
- Activity [4]: 81.8%
- Activity [5]: 67.9%
- Activity [6]: 97.5%
- Activity [7]: 66.4%
- Activity [8]: 3.8%
- Activity [9]: 42.3%
- Activity [10]: 73.3%
- MIC50 [11]: 4 mg/L (≈ 10.8 µM)
- Activity [12]: 93.3%
- MIC50 [13]: 0.25 mg/L (≈ 0.673 µM)
- MIC90 [13]: 0.5 mg/L (≈ 1.35 µM)
- MIC90 [14]: 0.03 mg/L (≈ 0.0808 µM)
- MIC90 [15]: ≥ 4 mg/L
- Activity [16]: 93.9%
- Activity [17]: 100%
- Activity [18]: 4.7%
- Activity [19]: 16.5%
- Activity [20]: 37.8%
- Activity [21]: 28.9%
- Activity [22]: 42.1%
- Activity [23]: 79%
- Activity [24]: 74.8%
- Activity [25]: 93.2%
- Activity [26]: 99.7%
- Activity [27]: 1.5%
- Activity [28]: 68.3%
- Activity [29]: 81.3%
- Activity [30]: 83.3%
- Activity [31]: 33.8%
- Activity [32]: 36.1%
- Activity [33]: 92%
- Activity [34]: 4%
- Activity [35]: 58.1%
- Activity [36]: 86%

SMILES: C[C@H]1COc2c(N3CCN(C)CC3)c(F)cc3c(=O)c(C(=O)O)cn1c23.C[C@H]1COc2c(N3CCN(C)CC3)c(F)cc3c(=O)c(C(=O)O)cn1c23.O [LEVOFLOXACIN]
- Activity [1]: 55.8%
- Activity [3]: 98.6%
- Activity [4]: 93.9%
- Activity [5]: 2.5%
- Activity [6]: 67.9%
- Activity [37]: 97%
- Activity [7]: 70.1%
- Activity [9]: 69.2%
- Activity [10]: 80%
- MIC50 [11]: ≥ 32 mg/L
- Activity [12]: 93.3%
- Activity [16]: 88.8%
- Activity [17]: 100%
- Activity [19]: 8.7%
- Activity [22]: 28.9%
- Activity [23]: 100%
- Activity [24]: 75.1%
- Activity [25]: 100%
- Activity [27]: 69.8%
- Activity [28]: 78.4%
- Activity [29]: 100%
- Activity [30]: 90.3%
- Activity [34]: 3%
- Activity [36]: 53.5%
